Columns and labels:
[1] = Protein binding in monkey plasma assessed as unbound fraction; type: ADME, cell-free, Macaca mulatta; conditions: rhesus monkey
Cytochrome P450 3A4 [2] = biological target: T1, Cytochrome P450 3A4 (Homo sapiens, UniProt P08684); assay: Inhibition of CYP3A4 (unknown origin) assessed as inactivation relative to control; type: ADME
Cytochrome P450 2C19 [3] = biological target: T2, Cytochrome P450 2C19 (Homo sapiens, UniProt P33261); assay: Inhibition of CYP2C19 (unknown origin); type: ADME
T2 sequence (P33261 whole entry): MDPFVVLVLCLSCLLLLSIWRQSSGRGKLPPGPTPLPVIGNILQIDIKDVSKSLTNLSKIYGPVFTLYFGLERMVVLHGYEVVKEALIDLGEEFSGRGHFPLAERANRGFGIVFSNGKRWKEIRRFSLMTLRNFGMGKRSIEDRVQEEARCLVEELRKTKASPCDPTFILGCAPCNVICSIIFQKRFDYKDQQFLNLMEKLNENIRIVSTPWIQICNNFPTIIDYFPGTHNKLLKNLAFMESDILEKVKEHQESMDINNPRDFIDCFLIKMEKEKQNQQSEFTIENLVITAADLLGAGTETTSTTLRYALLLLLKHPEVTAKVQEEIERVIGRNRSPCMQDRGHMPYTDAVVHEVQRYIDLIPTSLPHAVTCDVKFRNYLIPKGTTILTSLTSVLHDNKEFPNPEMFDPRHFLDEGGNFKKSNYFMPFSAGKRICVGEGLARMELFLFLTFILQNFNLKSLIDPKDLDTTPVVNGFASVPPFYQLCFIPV

[4] = Protein binding in mouse plasma assessed as unbound fraction; type: ADME, cell-free
[5] = Oral bioavailability in monkey at 5 mg/kg; type: ADME, organism-based, Macaca mulatta; conditions: rhesus monkey, in vivo
Cytochrome P450 2D6 [6] = biological target: T3, Cytochrome P450 2D6 (Homo sapiens, UniProt P10635); assay: Inhibition of CYP2D6 (unknown origin); type: ADME
T3 sequence (P10635 whole entry): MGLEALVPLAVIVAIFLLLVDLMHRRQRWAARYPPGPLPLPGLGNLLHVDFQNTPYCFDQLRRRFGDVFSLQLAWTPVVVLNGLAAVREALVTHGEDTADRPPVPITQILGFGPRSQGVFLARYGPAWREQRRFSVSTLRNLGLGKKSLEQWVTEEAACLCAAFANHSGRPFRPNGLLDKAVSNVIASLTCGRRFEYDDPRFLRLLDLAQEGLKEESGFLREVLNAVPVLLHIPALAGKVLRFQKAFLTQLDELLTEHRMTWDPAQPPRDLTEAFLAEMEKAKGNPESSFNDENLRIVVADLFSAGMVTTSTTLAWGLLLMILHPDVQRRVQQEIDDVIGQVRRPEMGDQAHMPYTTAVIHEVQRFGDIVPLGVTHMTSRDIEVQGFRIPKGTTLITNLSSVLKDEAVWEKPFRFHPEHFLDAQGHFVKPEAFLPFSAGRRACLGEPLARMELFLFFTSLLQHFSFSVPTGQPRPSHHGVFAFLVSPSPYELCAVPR

Cytochrome P450 3A4 [7] = biological target: T1, Cytochrome P450 3A4; assay: Inhibition of CYP3A4 (unknown origin); type: ADME
[8] = Protein binding in rat plasma assessed as unbound fraction; type: ADME, cell-free
Cytochrome P450 2C9 = Cytochrome P450 2C9 (Homo sapiens, UniProt P11712); assay: Inhibition of CYP2C9 (unknown origin); type: ADME
Cytochrome P450 2C9, sequence (P11712 whole entry): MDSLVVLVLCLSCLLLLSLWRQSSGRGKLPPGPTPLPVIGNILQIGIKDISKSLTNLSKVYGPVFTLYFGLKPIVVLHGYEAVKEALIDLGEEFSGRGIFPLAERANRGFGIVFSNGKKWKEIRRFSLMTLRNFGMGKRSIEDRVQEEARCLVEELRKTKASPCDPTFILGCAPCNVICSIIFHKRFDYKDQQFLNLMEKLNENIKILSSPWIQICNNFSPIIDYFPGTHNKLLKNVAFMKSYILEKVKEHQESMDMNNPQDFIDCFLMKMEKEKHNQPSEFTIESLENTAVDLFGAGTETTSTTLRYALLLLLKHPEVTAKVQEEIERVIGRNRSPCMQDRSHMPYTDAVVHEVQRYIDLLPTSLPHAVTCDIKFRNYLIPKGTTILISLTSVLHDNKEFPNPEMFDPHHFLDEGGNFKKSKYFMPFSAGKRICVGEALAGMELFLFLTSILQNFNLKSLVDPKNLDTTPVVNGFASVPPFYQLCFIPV

HCT-116 [9] = assay: Anticancer activity in MTAP-null human HCT116 cells xenografted mouse model assessed as tumor growth inhibition at 10 mg/kg, po qd treated for 38 days relative to control; type: functional; conditions: HCT-116, po, 912 h, time 38 day, read-out: TGI
Cytochrome P450 2D6 [10] = biological target: T3, Cytochrome P450 2D6; assay: Inhibition of CYP2D6 (unknown origin) assessed as inactivation relative to control; type: ADME
KP-4 [11] = assay: Anticancer activity in MTAP-null human KP-4 cells xenografted mouse model assessed as inhibition of SAM production at 100 mg/kg, po qd treated for 38 days relative to control; type: functional; conditions: KP-4, po, 912 h, time 38 day
How it was run: (§1)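 Subcutaneous KP4 MTAP-null xenograft mice, 12 per arm (60 animals), dosed orally once daily on days 24−38 at 10−200 mg/kg. Tumor SAM levels and plasma compound exposure were monitored; plasma sampled up to 24 h after the last dose. Mean tumor volume and body weight change were tracked; error bars are SEM.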

KP-4 [12] = assay: Anticancer activity in MTAP-null human KP-4 cells xenografted mouse model assessed as tumor growth inhibition at 200 mg/kg, po qd treated for 38 days relative to control; type: functional; conditions: KP-4, po, 912 h, time 38 day, read-out: TGI; how it was run: as §1
KP-4 [13] = assay: Anticancer activity in MTAP-null human KP-4 cells xenografted mouse model assessed as tumor growth inhibition at 30 mg/kg, po qd treated for 38 days relative to control; type: functional; conditions: KP-4, po, 912 h, time 38 day, read-out: TGI; how it was run: as §1
PXR (NR1I2) = biological target: T4, PXR (NR1I2) (Homo sapiens, UniProt O75469); assay: Transactivation of PXR in human HepG2 cells relative to rifampicin; type: cell-based; conditions: read-out: Activity
T4 sequence (O75469 whole entry): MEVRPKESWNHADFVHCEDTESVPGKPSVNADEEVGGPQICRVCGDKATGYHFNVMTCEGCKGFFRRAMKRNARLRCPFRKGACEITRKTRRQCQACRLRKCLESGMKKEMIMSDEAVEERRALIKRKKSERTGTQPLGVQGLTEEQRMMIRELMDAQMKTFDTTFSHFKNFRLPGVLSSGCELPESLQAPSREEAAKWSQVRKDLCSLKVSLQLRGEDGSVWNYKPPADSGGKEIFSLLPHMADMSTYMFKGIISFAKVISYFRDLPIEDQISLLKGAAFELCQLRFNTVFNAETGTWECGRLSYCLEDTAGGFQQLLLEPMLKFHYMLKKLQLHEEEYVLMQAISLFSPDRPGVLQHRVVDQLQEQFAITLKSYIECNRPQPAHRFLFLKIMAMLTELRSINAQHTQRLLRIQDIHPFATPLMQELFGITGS

[14] = Protein binding in human plasma assessed as unbound fraction; type: ADME, cell-free
[15] = Toxicity in MTAP-null human KP-4 cells xenografted mouse model assessed as body weight change at 10 to 200 mg/kg, po qd treated for 38 days; type: organism-based; conditions: in vivo, 912 h, dose 10-200 mg/kg, time 38 day; how it was run: as §1
KP-4 [16] = assay: Anticancer activity in MTAP-null human KP-4 cells xenografted mouse model assessed as tumor growth inhibition at 100 mg/kg, po qd treated for 38 days relative to control; type: functional; conditions: KP-4, po, 912 h, time 38 day, read-out: TGI; how it was run: as §1
[17] = Protein binding in dog plasma assessed as unbound fraction; type: ADME, cell-free, Canis lupus familiaris
KP-4 [18] = assay: Anticancer activity in MTAP-null human KP-4 cells xenografted mouse model assessed as inhibition of SAM production at 30 mg/kg, po qd treated for 38 days relative to control; type: functional; conditions: KP-4, po, 912 h, time 38 day; how it was run: as §1
KP-4 [19] = assay: Anticancer activity in MTAP-null human KP-4 cells xenografted mouse model assessed as inhibition of SAM production at 200 mg/kg, po qd treated for 38 days relative to control; type: functional; conditions: KP-4, po, 912 h, time 38 day; how it was run: as §1
HCT-116 [20] = assay: cells; conditions: Homo sapiens, HCT-116, 96 h
Cytochrome P450 2C19 [21] = biological target: T2, Cytochrome P450 2C19; assay: Inhibition of CYP2C19 (unknown origin) assessed as inactivation relative to control; type: ADME
[22] = Oral bioavailability in rat at 5 mg/kg; type: ADME, organism-based; conditions: in vivo
Cytochrome P450 2B6 = biological target: T5, Cytochrome P450 2B6 (Homo sapiens, UniProt P20813); assay: Inhibition of CYP2B6 (unknown origin) assessed as inactivation relative to control; type: ADME
T5 sequence (P20813 whole entry): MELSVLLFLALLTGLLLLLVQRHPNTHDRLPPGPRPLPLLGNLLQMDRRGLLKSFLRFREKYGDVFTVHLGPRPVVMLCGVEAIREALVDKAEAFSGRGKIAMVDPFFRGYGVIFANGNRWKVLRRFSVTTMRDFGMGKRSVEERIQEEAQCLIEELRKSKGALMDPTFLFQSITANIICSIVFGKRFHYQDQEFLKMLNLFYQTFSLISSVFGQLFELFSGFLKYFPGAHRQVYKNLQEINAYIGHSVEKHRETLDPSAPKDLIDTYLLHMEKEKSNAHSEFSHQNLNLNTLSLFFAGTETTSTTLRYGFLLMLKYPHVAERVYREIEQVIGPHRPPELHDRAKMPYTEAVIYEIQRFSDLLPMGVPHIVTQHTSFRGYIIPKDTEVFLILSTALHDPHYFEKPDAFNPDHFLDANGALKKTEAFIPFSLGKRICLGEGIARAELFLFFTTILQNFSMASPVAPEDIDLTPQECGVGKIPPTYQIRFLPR

T1 sequence (P08684 whole entry): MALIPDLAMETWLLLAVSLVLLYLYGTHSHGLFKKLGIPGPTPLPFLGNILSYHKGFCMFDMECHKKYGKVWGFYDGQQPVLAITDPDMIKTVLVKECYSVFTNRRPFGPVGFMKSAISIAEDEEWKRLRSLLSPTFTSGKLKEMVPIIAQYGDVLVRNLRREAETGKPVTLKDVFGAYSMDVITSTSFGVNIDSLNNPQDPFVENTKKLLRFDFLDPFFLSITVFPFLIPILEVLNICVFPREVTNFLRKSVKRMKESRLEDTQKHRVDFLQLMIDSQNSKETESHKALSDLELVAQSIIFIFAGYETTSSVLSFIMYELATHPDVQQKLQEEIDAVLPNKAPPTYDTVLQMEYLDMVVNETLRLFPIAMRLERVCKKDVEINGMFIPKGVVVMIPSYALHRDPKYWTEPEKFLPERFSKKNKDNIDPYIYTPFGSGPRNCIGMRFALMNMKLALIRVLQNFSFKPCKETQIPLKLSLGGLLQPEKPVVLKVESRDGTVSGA

fraction unbound [1]: 0.011 | INH (Cytochrome P450 3A4 [2]): > 50 µM | IC50 (Cytochrome P450 2C19 [3]): > 10 µM | fraction unbound [4]: 0.0028 | bioavailability [5]: 31% | IC50 (Cytochrome P450 2D6 [6]): > 10 µM | IC50 (Cytochrome P450 3A4 [7]): > 10 µM | fraction unbound [8]: 0.016 | IC50 (Cytochrome P450 2C9): > 10 µM | INH (Cytochrome P450 2D6 [10]): > 50 µM | Emax (PXR (NR1I2)): 22% | fraction unbound [14]: 0.015 | fraction unbound [17]: 0.028 | IC50 (HCT-116 [20]): 0.257 µM | INH (Cytochrome P450 2C19 [21]): > 50 µM | bioavailability [22]: 92% | INH (Cytochrome P450 2B6): > 3.6 µM
Structure (SMILES): COc1ccc(-c2c(Nc3ccccn3)[nH]c3c(C4=CCCCC4)c(-c4ccccc4)nn3c2=O)cc1
inhibition in vivo at 10 mg/kg (HCT-116 [9]): 75% | inhibition in vivo at 100 mg/kg (KP-4 [11]): 63.5% | inhibition in vivo at 200 mg/kg (KP-4 [12]): 67% | inhibition in vivo at 30 mg/kg (KP-4 [13]): 48% | Activity [15]: Non-Toxic | inhibition in vivo at 100 mg/kg (KP-4 [16]): 66% | inhibition in vivo at 30 mg/kg (KP-4 [18]): 44.7% | inhibition in vivo at 200 mg/kg (KP-4 [19]): 81.1%

From ChEMBL document CHEMBL4834423, “Discovery of AG-270, a First-in-Class Oral MAT2A Inhibitor for the Treatment of Tumors with Homozygous MTAP Deletion” (J Med Chem, 2021)
